# rRNA inh HTS = reduced GFP signal of wild-type E. coli, primary screen, bacterial rRNA inhibitor project, GFP/RFP fluorescence, OD600, single point; 1.6% of 350,000 active; E. coli WT GFP vs humanized-ribosome RFP mutants, 24 h; hits give low values; DMSO median 0, no signal -100; GFP signal change (wild-type ribosome), % (no concentration beside the values);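 active = significant combined selectivity score with lowered wild-type GFP, culture density cut under 30%, mutant RFP and density less affected; inactive = any of these conditions unmet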
# miR122 inh = miR-122 Renilla sensor signal increase in Huh7, primary screen, miR-122 inhibitor project, cell-based, single point, plate reader; AID 602342, 2012; Huh7 miR-122 Renilla luciferase sensor, 48 h; neutral wells = 0, positive control = 100; 0.3% of 340,000 active; activation (reporter increase), % at 12.5 µM;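 active = mean replicate activation score at least 90 and every replicate individually at or above 90; inconclusive = only one of the two criteria met; inactive = neither criterion met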;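 note: higher luciferase means less miR-122 activity so hits act as miR-122 inhibitors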
# Cneo AK release = Cryptococcus neoformans cell lysis inducers, primary screen, AK release luminescence, single concentration; C. neoformans lysis, adenylate kinase release luminescence, 4 h; normalised: neutral wells 0, clomiphene wells 100; lysis activity, % at 15 µM; 0.2% of 360,000 active;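 active = mean lysis activity across replicates of at least 80%, whatever share of replicates individually reach that level; inactive = mean lysis activity below 80%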
#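 Test system: log-phase Cryptococcus neoformans yeast cells. Input: 5 × 10^6 yeast cells/mL. Medium: fresh YPD growth medium. Doses: single dose. Incubation: static 4 h at 37 °C with compound, 1 h detection. Measured by: luminescent adenylate kinase detection reagent. Read-out: signal increase indicating cell lysis. Benchmarks: Clomiphene.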
# E-selectin induc = E-selectin induction in HUVECs, primary screen, imaging, HUVEC, immunofluorescence imaging, single point; P16581; normalized: neutral wells 0, TNF-alpha wells 100; activation, % at 7.58 µM; 0.37% of 260,000 active; AID 686992, 2013;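 active = mean E-selectin-positive cell signal at least 10% of the positive control, reached in at least 60% of replicates, without over 20% cell loss; inconclusive = no rule given, readout overlaps actives, possibly toxicity-flagged; inactive = the rest, including those meeting only one limit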
# Target sequence (P16581 whole entry, looked up): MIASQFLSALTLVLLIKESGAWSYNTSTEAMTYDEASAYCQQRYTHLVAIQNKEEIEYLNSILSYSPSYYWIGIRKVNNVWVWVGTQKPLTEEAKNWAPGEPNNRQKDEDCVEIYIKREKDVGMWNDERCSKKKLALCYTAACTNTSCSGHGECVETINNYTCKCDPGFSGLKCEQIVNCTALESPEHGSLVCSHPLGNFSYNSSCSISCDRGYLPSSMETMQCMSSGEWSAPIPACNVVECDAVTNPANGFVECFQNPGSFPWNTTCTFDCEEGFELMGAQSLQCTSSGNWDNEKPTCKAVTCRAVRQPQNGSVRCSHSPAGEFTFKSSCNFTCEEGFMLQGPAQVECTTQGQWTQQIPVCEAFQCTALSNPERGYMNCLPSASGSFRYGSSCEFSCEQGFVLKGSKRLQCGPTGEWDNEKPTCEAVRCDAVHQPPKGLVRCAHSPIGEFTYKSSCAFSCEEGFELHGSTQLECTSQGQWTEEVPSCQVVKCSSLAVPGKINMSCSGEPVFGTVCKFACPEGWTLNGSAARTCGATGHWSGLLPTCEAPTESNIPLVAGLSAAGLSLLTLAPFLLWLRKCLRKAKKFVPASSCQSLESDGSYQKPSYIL
#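 Test system – human umbilical vein endothelial cells (HUVEC), E-selectin induction · Input – 3,000 HUVEC seeded per well · Buffer or medium – EGM-2, gelatin · Compound dosing – single-point compound dose · Detection – immunofluorescence imaging · Measure – percent E-selectin-positive cells · Controls – TNF-alpha high, DMSO low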
# DENV2 CPE = inhibitors of DENV2 cytopathic effect, primary screen, cell-based, plate reader, single concentration. DENV2-infected cells, cytopathic effect rescue. 1.7% of 350,000 active. CPE inhibition, % at 9.99 µM; in the data active = CPE inhibition above about 20%, passing the limit was not always enough; inconclusive = no clear call, values can overlap the other calls; tested in BHK-21 cells;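 note: 0% = median of neutral control wells and 100% = median of positive control wells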
# An asterisk follows results filed as active; ? = inconclusive; nt = no result given; [ ] = another dose, or the depositor's remark. Sampled rows, rich in hits. Any-hit rate of the full collection: about 3.1%.
SMILES,rRNA inh HTS,miR122 inh,Cneo AK release,E-selectin induc,DENV2 CPE
COC(=O)[C@@]1(Cc2ccccc2CN=[N+]=[N-])COC(c2ccc(OCCCO)cc2)=N1,nt,nt,1,nt,27*
COCC#Cc1cnc2c(c1)C(=O)N([C@@H](C)CO)C[C@@H](C)[C@H](CN(C)C(=O)C1CC1)O2,9,-2[16.7 µM],18,1,1
C[C@@H]1CCCCO[C@H](CN(C)S(=O)(=O)c2cccs2)[C@@H](C)CN([C@@H](C)CO)C(=O)c2cc(NS(=O)(=O)c3cccs3)ccc2O1,4,nt,nt,0,10
COc1cccc(N2CCN(CC(=O)Nc3ccccc3C(=O)NCCc3ccccc3)CC2)c1,nt,nt,-2,nt,-8
CN1CCC(=O)N([C@H](COc2ccccc2)Cc2ccccc2)CC1,7,8,0,0,20*
O=C(C[C@H]1CC[C@@H]2[C@H](COC[C@@H](O)CN2C(=O)Nc2ccc(Cl)c(Cl)c2)O1)NCc1ccncc1,-58,-9[16.7 µM],-3,0,-1
COc1ccc(S(=O)(=O)Nc2ccc3c(c2)C(=O)N([C@H](C)CO)C[C@@H](C)[C@@H](CN(C)C(=O)Nc2cccc4ccccc24)O3)cc1,-7,5[16.7 µM],-2,75*,4
Cc1noc(C)c1NC(=O)N(C)C[C@H]1OCCCC[C@@H](C)Oc2ccc(N(C)C)cc2C(=O)N([C@H](C)CO)C[C@H]1C,1,3[16.7 µM],nt,0,nt
Cc1ccc(NC(=S)NCC23C=CC(O2)C2C(=O)N(c4ccc(C)cc4)C(=O)C23)cc1 (stereo not drawn),5,5,-2,0,49*
O=C(c1ccccc1)c1ccc2ccccc2c1,-14,nt,1,0,-2
O=C(c1cc(Cl)nc2ccccc12)N(Cc1nnc(-c2ccc(Cl)cc2)o1)C1CC1,-27*,nt,nt,-2,8
C[C@H](CO)N1C[C@H](C)[C@H](CN(C)C(=O)c2ccncc2)Oc2ncc(C#CC3CC3)cc2C1=O,1,-3[16.7 µM],nt,0,nt
O=S(=O)(c1cccs1)N1CCCCN2[C@H](CO)[C@H](c3ccc(C4=CCCC4)cc3)[C@@H]2C1,-7,1[16.7 µM],3,0,46*
N#Cc1cc2ccc(N3CCOCC3)cc2cc1C#N,-34*,6,-10,nt,3
O=C(COc1ccc(Br)cc1CO)Nc1ccccc1,nt,-4,0,nt,nt
CCCC#Cc1ccc2c(c1)O[C@@H](CN(C)C(=O)C1CCCCC1)[C@H](C)CN([C@@H](C)CO)S2(=O)=O,-4,27[16.7 µM],nt,1,nt
CCCC1c2ccsc2CCN1C(=S)NC (stereo not drawn),-36*,nt,nt,nt,2
CCC(=O)N1CC2(CCN(Cc3ccccc3Cl)CC2)c2c([nH]c3cc(OC)ccc23)[C@@H]1CO,-6,nt,nt,0,24*
CO[C@@H]1CN(C)C(=O)c2cc(NC(=O)C3CCC3)ccc2OC[C@H](C)NC[C@H]1C,2,0[16.7 µM],1,0,1
COc1cc(OC)c(-c2nc3c[n+](CC(=O)c4ccccc4)ccc3n2C)cc1OC,nt,-7,0,nt,nt
O=C(CC1C(=O)NCCN1CC1CCCCC1)NCc1cc(F)ccc1F (stereo not drawn),-4,nt,nt,1,9
Oc1ccc(N2CCN(c3ccnc4cc(Cl)ccc34)CC2)cc1,-38*,2,1,nt,0
Cc1nc(-c2ccccc2)[nH]c(=O)c1Oc1ccc(Cl)cc1Cl,nt,nt,2,0,-1
CCOC1=C2CN(S(=O)(=O)c3ccc(C)cc3)C(c3ccc(CC)cc3)CC2N(S(=O)(=O)c2ccc(C)cc2)C(c2ccc(CC)cc2)C1 (stereo not drawn),-6,nt,nt,0,-5
COc1ccc(C(=O)Nc2ccc3c(c2)OC[C@@H](C)NC[C@H](C)[C@H](OC)CN(C)C3=O)cc1,-2,0[16.7 µM],6,6,8
SMILES,rRNA inh HTS,miR122 inh,Cneo AK release,E-selectin induc,DENV2 CPE
CCC(=O)Nc1ccc2c(c1)OC[C@H](C)N(C(=O)C1CC1)C[C@H](C)[C@@H](OC)CN(C)C2=O,-2,-4[16.7 µM],1,0,0
NNc1nc(-c2ccccc2)cc(-c2ccc(Br)cc2)n1,-25*,1,-1,0,-9
COc1cccc(S(=O)(=O)N[C@@H]2CC[C@@H](CCNC(=O)Cc3ccncc3)O[C@@H]2CO)c1,2,nt,-2,0,-1
O=C1CCCC2=C1C(c1ccc3c(c1)OCO3)c1c([nH]n(-c3ccccc3)c1=O)N2 (stereo not drawn),nt,191*,-2,nt,nt
O=C(c1cccnc1)N1CCCCN2[C@H](CO)[C@@H](c3ccc(C#Cc4ccccn4)cc3)[C@@H]2C1,7,12[16.7 µM],2,0,-1
CCC(=O)Nc1cc(C(=O)OCc2ccc(C(=O)Oc3ccccc3)cc2)ccc1C,5,-3,nt,nt,82*
COc1ccc(-c2ccc3c(c2)O[C@@H](CN(C)C)[C@@H](C)CN([C@@H](C)CO)S3(=O)=O)cc1,6,-1[16.7 µM],1,0,12
C[C@@H]1CN([C@@H](C)CO)C(=O)c2cccc(NC(=O)Nc3ccc(F)cc3)c2O[C@@H]1CN(C)Cc1ccc(C(=O)Nc2ccccc2N)cc1,-4,nt,nt,41,18
Fc1cccc(Nc2ncnc3[nH]ncc23)c1,9,nt,nt,nt,-5
FC(F)Oc1ccc(-n2cc(-c3ccccc3)[n+]3c2CCCCC3)cc1,-28*,nt,nt,0,-7
O=C(Nc1cccc(C(F)(F)F)c1)OCCN1CCN(Cc2ccccc2)CCC1=O,-44,-4,-1,0,70*
O=C(Nc1cc(F)ccc1F)N1CC(=O)N2[C@@H](CO)[C@@H](c3ccc(-c4cccnc4)cc3)[C@@H]2C1,1,nt,nt,0,23*

# From PubChem
